Molecules are shown by their SMILES. pIC50: −log10 of the molar value. In brackets after ≈: the same amount, converted by molar mass. Bounds are passed on as bounds.

Data on two compounds can be found in ChEMBL document CHEMBL4118126, “An orally available, brain-penetrant CAMKK2 inhibitor reduces food intake in rodent model” (Bioorg Med Chem Lett, 2018).

Data set [1] concerns the target Mitogen-activated protein kinase 8 (Homo sapiens, UniProt P45983). In words: Inhibition of JNK1 (unknown origin).
Data set [2] has as its system Rattus norvegicus. The experiment in a line: Inhibition of ghrelin-induced food intake in Sprague-Dawley rat at 30 mg/kg, po administered 1 hr followed by ghrelin addition measured for 4 hrs relative to control. It counts as functional.
For data set [3], the target named is T1, Inhibitor of nuclear factor kappa-B kinase subunit alpha (Homo sapiens, UniProt O15111).
T1 sequence (O15111 whole entry): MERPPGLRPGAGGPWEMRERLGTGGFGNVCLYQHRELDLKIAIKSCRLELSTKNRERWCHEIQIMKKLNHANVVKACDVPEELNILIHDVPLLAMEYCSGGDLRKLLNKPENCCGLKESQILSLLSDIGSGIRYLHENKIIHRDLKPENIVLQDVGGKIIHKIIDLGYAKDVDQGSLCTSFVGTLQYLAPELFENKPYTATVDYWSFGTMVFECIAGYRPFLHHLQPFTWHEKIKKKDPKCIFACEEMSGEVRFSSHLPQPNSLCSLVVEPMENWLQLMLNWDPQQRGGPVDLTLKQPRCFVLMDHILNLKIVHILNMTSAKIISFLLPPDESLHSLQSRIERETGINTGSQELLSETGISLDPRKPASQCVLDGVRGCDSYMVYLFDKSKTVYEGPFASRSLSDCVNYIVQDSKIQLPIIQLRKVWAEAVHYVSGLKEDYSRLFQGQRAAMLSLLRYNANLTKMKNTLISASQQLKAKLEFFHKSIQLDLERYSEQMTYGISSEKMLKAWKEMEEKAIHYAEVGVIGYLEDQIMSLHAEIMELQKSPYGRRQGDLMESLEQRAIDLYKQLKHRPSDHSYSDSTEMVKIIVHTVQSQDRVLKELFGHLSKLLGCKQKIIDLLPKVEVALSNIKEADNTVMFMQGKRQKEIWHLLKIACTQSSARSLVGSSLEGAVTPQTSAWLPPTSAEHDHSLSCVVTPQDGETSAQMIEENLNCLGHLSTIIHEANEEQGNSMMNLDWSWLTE
The experiment in a line: Inhibition of IKK1 (unknown origin).

The nature of data set [4]: Solubility of the compound in pH 7.4 phosphate buffer saline after 1 hr by chemiluminescence nitrogen detection method. It counts as physicochemical. The conditions noted are these: phosphate buffered saline. The essentials: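 Kinetic solubility: 10 mM DMSO stock diluted 1:20 into 10 mM phosphate-buffered saline pH 7.4, equilibrated 1 h at RT, filtered, and filtrate quantified by calibrated flow-injection chemiluminescent nitrogen detection.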

The target in the next data set is T2, Aurora kinase A (Homo sapiens, UniProt O14965).
T2 sequence (O14965 whole entry): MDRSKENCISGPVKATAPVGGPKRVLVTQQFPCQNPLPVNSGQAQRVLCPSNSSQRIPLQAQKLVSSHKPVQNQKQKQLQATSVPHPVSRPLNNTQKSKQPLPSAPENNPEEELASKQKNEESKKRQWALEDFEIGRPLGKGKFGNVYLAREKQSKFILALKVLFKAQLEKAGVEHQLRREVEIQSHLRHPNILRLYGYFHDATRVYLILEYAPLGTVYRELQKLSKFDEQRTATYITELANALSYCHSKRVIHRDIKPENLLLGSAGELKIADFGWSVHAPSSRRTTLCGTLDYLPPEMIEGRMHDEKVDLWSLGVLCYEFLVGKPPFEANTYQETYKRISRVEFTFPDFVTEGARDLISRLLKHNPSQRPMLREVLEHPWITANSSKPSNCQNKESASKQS
The experiment in a line: Inhibition of aurora A (unknown origin).

Data set [5] is described as follows: Ratio of drug level in brain to plasma in CD rat at 30 mg/kg, po. It counts as ADME, organism-based. The following applies: read-out: BPR.
In the next data set the target is Insulin receptor (Homo sapiens, UniProt P06213). In words: Inhibition of INSR (unknown origin). The following applies: for IC50: read-out: pIC50 (converted).
Chain of Insulin receptor (P06213 28-758 limits assumed): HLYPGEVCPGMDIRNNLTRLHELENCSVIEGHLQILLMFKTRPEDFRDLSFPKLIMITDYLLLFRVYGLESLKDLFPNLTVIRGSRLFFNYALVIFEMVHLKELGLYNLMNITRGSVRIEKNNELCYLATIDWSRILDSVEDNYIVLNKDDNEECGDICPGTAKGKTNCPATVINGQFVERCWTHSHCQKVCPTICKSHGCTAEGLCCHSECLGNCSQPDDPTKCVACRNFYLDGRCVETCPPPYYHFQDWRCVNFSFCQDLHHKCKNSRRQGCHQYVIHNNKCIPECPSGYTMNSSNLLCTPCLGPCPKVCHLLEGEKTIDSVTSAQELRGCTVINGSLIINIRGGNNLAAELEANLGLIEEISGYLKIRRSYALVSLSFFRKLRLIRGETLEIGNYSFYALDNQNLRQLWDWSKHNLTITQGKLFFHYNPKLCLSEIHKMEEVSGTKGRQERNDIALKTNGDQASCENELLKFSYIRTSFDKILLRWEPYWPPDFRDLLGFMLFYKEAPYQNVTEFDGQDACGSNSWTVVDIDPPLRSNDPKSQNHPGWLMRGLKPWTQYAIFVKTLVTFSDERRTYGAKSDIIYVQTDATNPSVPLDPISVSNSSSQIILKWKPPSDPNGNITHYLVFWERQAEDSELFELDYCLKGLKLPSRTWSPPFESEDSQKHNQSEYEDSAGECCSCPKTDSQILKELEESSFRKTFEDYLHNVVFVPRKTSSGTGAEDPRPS
Chain of Insulin receptor (P06213 763-1382 limits assumed): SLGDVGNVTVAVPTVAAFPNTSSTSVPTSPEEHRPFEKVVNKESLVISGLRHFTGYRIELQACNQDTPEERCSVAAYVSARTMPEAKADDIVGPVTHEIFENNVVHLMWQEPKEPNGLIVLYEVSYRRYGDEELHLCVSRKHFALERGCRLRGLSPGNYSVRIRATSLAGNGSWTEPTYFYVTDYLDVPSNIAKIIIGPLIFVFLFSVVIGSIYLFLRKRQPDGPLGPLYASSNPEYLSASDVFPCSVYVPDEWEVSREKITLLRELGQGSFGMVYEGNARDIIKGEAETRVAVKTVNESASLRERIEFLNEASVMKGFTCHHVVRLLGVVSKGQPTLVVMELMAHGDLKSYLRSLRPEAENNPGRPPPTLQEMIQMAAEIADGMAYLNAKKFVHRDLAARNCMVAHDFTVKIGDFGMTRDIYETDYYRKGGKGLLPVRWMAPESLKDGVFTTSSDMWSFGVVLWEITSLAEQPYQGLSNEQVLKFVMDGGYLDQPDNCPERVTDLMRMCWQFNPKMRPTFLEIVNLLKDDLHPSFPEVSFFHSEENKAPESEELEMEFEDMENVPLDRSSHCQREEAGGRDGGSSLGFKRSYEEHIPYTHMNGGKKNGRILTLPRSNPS
The target of data set [6] is Calcium/calmodulin-dependent protein kinase kinase 2 (Homo sapiens, UniProt Q96RR4). In words: Inhibition of full-length human GST-tagged CAMKK2 using 5FAM-AKPKGNKDYHLQTCCGSLAYRRR-amide as substrate preincubated for 30 mins followed by substrate addition measured after 120 mins by fluorescence polarization assay.
Chain of Calcium/calmodulin-dependent protein kinase kinase 2 (Homo sapiens, UniProt Q96RR4) (Q96RR4 whole entry): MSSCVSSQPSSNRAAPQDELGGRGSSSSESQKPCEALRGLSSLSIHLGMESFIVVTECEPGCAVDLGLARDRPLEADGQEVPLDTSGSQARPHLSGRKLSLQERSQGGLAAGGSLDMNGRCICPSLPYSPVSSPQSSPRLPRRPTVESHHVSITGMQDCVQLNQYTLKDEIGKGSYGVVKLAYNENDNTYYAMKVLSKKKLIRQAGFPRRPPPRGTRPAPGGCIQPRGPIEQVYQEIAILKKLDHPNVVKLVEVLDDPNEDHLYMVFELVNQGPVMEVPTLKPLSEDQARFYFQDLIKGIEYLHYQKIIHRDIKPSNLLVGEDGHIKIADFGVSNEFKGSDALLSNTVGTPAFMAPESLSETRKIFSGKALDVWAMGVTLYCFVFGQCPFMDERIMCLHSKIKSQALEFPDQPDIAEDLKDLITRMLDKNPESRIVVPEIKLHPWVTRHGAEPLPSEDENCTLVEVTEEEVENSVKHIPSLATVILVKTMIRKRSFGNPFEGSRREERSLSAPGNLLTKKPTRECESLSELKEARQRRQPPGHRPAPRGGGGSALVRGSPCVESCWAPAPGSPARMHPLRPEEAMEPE
Data set [7] deals with Rattus norvegicus. In words: Reduction of food intake in Sprague-Dawley rat at 30 mg/kg, po administered 1 hr measured for 4 hrs. The format is ADME, organism-based. The conditions noted are these: in vivo.
A short description of data set [8]: Cmax in CD rat at 30 mg/kg, po. It counts as ADME, organism-based. Details: dose 30 mg/kg, route oral. The following applies: in vivo.
In data set [9] the target is T3, Discoidin domain-containing receptor 2 (Homo sapiens, UniProt Q16832).
T3 sequence (Q16832 whole entry): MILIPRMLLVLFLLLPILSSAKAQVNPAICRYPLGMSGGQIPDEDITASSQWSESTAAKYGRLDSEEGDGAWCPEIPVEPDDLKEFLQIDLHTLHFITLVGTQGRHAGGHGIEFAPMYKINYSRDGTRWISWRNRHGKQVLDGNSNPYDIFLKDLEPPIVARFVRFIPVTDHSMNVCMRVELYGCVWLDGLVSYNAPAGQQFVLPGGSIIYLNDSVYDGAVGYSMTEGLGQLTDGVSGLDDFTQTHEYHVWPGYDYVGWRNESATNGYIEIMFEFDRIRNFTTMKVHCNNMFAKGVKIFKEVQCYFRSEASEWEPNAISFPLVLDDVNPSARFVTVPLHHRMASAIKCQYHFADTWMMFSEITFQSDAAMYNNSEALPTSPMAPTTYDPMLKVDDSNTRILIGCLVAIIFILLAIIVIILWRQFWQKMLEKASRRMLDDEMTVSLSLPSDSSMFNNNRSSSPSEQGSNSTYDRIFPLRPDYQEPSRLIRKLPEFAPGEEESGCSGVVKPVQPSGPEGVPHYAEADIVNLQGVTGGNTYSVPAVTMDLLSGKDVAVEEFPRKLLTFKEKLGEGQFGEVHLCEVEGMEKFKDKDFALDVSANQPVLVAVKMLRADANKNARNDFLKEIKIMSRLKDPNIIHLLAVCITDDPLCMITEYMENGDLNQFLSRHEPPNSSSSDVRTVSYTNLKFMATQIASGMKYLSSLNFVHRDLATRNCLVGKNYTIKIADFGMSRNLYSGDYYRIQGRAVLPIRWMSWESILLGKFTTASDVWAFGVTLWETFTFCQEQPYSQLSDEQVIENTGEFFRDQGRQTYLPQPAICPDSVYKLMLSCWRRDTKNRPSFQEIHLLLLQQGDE
The experiment in a line: Inhibition of DDR2 (unknown origin).

The target in data set [10] is Calcium/calmodulin-dependent protein kinase kinase 2 (Mus musculus, UniProt Q8C078). The experiment in a line: Inhibition of CAMKK2 in mouse N39 cells assessed as decrease in AMPKalpha phosphorylation at T172 preincubated for 80 mins followed by […] addition by ELISA. The format is cell-based. The essentials:
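Mouse N39 cells seeded ~1000 cells/well, cultured overnight at 37°C, 5% CO2, then exposed to compound in DMSO for 80 min before ionomycin stimulation ([…] as added). Cells were lysed in extraction buffer for 30 min on ice, then diluted into ice-cold lysis buffer containing protease and phosphatase inhibitors for MSD read-out.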

Data set [11] is described as follows: Cmax in CD rat at 10 mg/kg, po. The format is ADME, organism-based. Details: dose 10 mg/kg, route oral. The conditions noted are these: in vivo.
Data set [12] can be described thus: Ratio of drug level in brain to plasma in CD rat at 10 mg/kg, po. It counts as ADME, organism-based. The conditions noted are these: read-out: BPR.

Chain of Calcium/calmodulin-dependent protein kinase kinase 2 (Mus musculus, UniProt Q8C078) (Q8C078 whole entry): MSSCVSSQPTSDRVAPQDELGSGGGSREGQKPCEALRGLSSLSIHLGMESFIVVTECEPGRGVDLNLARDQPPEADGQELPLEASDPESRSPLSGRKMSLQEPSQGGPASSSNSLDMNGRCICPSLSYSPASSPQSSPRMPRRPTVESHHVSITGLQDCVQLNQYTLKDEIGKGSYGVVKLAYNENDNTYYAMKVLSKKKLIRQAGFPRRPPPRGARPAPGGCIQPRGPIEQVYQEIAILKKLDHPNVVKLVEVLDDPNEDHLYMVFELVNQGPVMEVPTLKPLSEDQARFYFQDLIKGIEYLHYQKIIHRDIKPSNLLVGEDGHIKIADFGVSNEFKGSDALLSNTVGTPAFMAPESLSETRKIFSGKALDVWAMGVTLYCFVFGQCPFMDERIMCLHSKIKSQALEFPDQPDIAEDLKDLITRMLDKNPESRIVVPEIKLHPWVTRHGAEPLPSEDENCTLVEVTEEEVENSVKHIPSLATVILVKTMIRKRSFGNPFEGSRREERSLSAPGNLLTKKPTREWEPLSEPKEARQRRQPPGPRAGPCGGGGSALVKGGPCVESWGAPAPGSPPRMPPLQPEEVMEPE
Chain of Mitogen-activated protein kinase 8 (P45983 whole entry): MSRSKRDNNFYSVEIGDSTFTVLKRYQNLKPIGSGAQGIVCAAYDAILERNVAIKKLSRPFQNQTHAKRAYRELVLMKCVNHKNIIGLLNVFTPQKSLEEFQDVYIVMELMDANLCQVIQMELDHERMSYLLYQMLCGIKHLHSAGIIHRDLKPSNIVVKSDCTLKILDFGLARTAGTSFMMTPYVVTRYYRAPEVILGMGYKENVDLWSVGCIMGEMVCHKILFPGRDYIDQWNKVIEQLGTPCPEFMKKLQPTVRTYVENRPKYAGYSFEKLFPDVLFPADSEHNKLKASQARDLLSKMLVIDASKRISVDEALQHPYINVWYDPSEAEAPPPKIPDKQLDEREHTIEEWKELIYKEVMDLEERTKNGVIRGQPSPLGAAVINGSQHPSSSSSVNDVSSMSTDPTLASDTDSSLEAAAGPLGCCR

The pIC50 is the IC50 on a negative log10 scale, so that one unit is a factor of ten. As usually defined, the inhibition in vivo is how much of the control response was suppressed. A low value points to a response near the control. As usually defined, the solubility is the dissolved amount per volume that the medium holds. A low value points to a poorly soluble substance. What is called Cmax is the highest concentration seen after dosing. For `Cc1cc(OCCN2CCOCC2)ccc1-c1cc2c(-c3ccc(C#N)c(C(C)C)c3)ccnc2[nH]1`, the pIC50 was less than 5.00 in data set [1]; less than 4.60 in [3]; less than 5.00 against Aurora kinase A; less than 5.00 at Insulin receptor (read-out: IC50); 8.20 in [6]; less than 5.00 in data set [9]. Further, the pIC50 in data set [10] was 6.30. In addition, 30 mg/kg produced 40% inhibition in vivo with Rattus norvegicus [2]. Further, the solubility at 1 h in data set [4] was less than 1 µM. Besides, the Kp in [5] was 0.9. Also, the IC50 on Insulin receptor was greater than 10000 nM. The Activity entry in the data set with Rattus norvegicus [7] was “Non-Toxic”. The compound also had a Cmax in data set [8] of 964 ng/mL.
On to `COc1ccccc1-c1cc2c(-c3ccc(C(N)=O)c(C4CCCC4)c3)ccnc2[nH]1`, for which the pIC50 in data set [1] is 5.70; in data set [3], 5.60; in data set [6], 8.70; in data set [10], 7.00. In data set [4], this compound came in with a solubility at 1 h of 7 µM (≈ 2.88 µg/mL). The IC50 on Insulin receptor was 794 nM. Besides, in data set [11], the Cmax was found to be 35 ng/mL. The Kp in [12] is 3.2.
